Bioassay records (PubChem BioAssay)
C2C12 statin: suppressors of statin myotoxicity in C2C12 myotubes, primary screen, cell-based, single point, plate reader. C2C12 myotubes + simvastatin, ATP luminescence, 48 h; scaled: DMSO 0, geranylgeraniol control 100. rescue of ATP level, % at 7.49 µM. 330,000 tested, 0.78% active;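 active = mean ATP rescue above about 67%, or every replicate alone reaching that limit, limit read from the data, passing the limit was not always enough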;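 note: myotubes were challenged with 10 µM simvastatin during compound exposure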
ARFGAP1 inhibitor: inhibitors of rat ARFGAP1 GAP activity, primary screen, biochemical, fluorescence polarization, GDP tracer | ADP-ribosylation factor GTPase-activating protein 1 (Rattus norvegicus), Q62848 | Arfgap1-stimulated ARF1 GTP hydrolysis, GDP FP detection | inhibition, % at 16.5 µM | 360,000 tested, 0.26% active;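 active = inhibition above a per-plate limit, mean inhibition of low control wells plus 3 SD, cut at about 25% in these data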;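 note: 0% = DMSO wells with enzyme and 100% = wells lacking Arfgap1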
Target sequence (Q62848 1-136 limits assumed): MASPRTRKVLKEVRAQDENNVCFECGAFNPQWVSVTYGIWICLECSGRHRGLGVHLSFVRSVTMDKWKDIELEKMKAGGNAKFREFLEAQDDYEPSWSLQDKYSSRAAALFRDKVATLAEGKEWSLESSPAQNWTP
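Repeats: one replicate per compound; assay system: rat Arfgap1 catalytic domain, aa 1-136; times: enzyme reaction 120 min at 25 °C after 20 min preincubation; detection: FP of antibody-bound GDP Alexa 633 tracer, ex 620/em 688 nm; benchmarks: high control wells lacking Arfgap1, low control full reaction with DMSO; reagent: human ARF1(Δ1-17)-GTP substrate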
A3G deaminase: APOBEC3G DNA deaminase inhibitors, primary screen, biochemical, fluorescence, single-stranded DNA substrate, uHTS | 330,000 tested, 0.28% active | AID 493012, 2011 | inhibition, % at 20 µM | DNA dC->dU-editing enzyme APOBEC-3G (Homo sapiens), Q9HC16 | recombinant A3G, ssDNA deamination FAM/TAMRA fluorescence;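 active = inhibition of at least 40% at 20 µM, with no more than 30% in the related APOBEC3A deaminase screen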;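 note: plate controls were DMSO wells with A3G for no effect and wells lacking A3G enzyme for full effect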
ASAP1 inh: inhibitors of human ASAP1 ArfGAP activity, primary screen, biochemical, fluorescence polarization; ASAP1-stimulated ARF1 GTP hydrolysis, GDP FP detection; inhibition, % at 16.5 µM; 360,000 tested, 0.19% active; AID 624377, 2012; in the data active = inhibition above about 25%;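 note: 0% = vehicle with enzyme and substrate and 100% = no enzyme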
APOBEC3A inh: APOBEC3A ssDNA deaminase inhibitors, primary screen, selectivity assay for APOBEC3G inhibitor project, biochemical, FAM/TAMRA oligo cleavage fluorescence | 330,000 tested, 0.41% active | inhibition, % at 20 µM | recombinant A3A, FAM/TAMRA ssDNA deamination fluorescence | AID 493011, 2011;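 active = at least 40% inhibition at 20 µM here, with at most 30% in a related deaminase screen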;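 note: plate controls were A3A with DMSO for no effect and wells lacking A3A enzyme for full effect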
Target sequence (P31941 whole entry, looked up): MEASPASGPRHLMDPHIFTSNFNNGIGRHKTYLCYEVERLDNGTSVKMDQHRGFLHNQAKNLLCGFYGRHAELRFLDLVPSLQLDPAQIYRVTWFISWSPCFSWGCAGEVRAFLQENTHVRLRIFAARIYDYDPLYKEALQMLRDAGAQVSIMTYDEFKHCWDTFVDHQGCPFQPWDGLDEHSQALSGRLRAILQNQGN
Mot1-301 SUMO: yeast Mot1-301 growth rescue at high temperature, primary screen, SUMOylation pathway inhibitor project, S. cerevisiae, ATP luminescence, 38.5C; 320,000 tested, 1% active; growth rescue, % at 18.8 µM; S. cerevisiae Mot1-301 growth rescue; percent above DMSO median, 100 means doubled;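 active = every valid replicate shows activation above 250% relative to neutral control wells; inactive = the rest, any valid replicate at or below 250%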;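 note: OY570 slx delta 5 strain wells were the positive control but not used for scaling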
A3A conf: APOBEC3A deaminase inhibitors, retest, confirmation, selectivity assay for APOBEC3G inhibitor project, biochemical, single concentration, fluorescence readout. inhibition, % at 20 µM. 1,400 tested, 63% active. recombinant A3A, ssDNA deaminase UDG fluorescence assay. shares compounds with APOBEC3A inh. AID 493151, 2011;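 active = inhibition reaching a set limit, 80% of the first screen's cutoff, at 20 µM in any replicate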;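 note: plate controls were DMSO wells with A3A for no effect and wells lacking A3A enzyme for full effect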
UDG ctr A3A: E. coli UDG inhibitors, confirmation, counter-screen for APOBEC3A inhibitor project, biochemical, single concentration, fluorescence, FAM/TAMRA oligo. shares compounds with APOBEC3A inh. UDG counterscreen, FAM/TAMRA uracil oligo fluorescence. inhibition, % at 20 µM. 1,000 tested, under 10 active; call rule not given here
* hit, by the source's call; . = not tested or not shown. Only some compounds are listed: those with a hit (about 2.1% of all), similar ones and a draw of the others.

SMILES | C2C12 statin | ARFGAP1 inhibitor | A3G deaminase | ASAP1 inh | APOBEC3A inh | Mot1-301 SUMO | A3A conf | UDG ctr A3A
Fc1ccc2c(c1)nnn2C1CCN(Cc2c(Cl)cccc2Cl)CC1 | . | -1 | -5 | -4 | -6 | 16 | . | .
C[C@@H]1C[C@@H]([C@H](O)CC2CC(=O)NC(=O)C2)C(=O)[C@@H](C)C1 | 173* | . | -5 | 2 | 0 | 247 | . | .
COC(=O)[C@@H]1[C@@H](CO)[C@@H]2Cn3c(ccc(-c4ccncc4)c3=O)[C@H]1N2S(=O)(=O)c1ccccc1C | 4 | . | . | . | . | . | . | .
CC(=O)OC1(C)CC(C)C(=O)C(C(O)CC2CC(=O)NC(=O)C2)C1 (stereo not given) | 83* | -3 | . | 11 | . | . | . | .
Clc1ccc(Cl)c(Cl)c1 | . | 0 | . | 7 | . | . | . | .
C[N+](C)(C)c1ccccc1 | 7 | -9 | 14 | 0 | 70* | 351 | 78* | -2
CC(C)N1C(=O)/C(=C/C=C/c2ccco2)C(=O)N(Cc2ccco2)C1=O | 12 | 14 | 52 | 14 | 60 | 1 | . | .
Cc1cc(/C=C2\C(=O)NC(=O)N(c3cccc(F)c3)C2=O)c(C)n1-c1cc(C(=O)O)cc(C(=O)O)c1 | . | 11 | 29 | 13 | 70* | -17 | 53* | 7
CCOC(=O)/C(CCCN(CC)CC)=N\O | -6 | -9 | 19 | 6 | 75* | -10 | 78* | 1
N#Cc1cccc(-c2ccc([C@@H]3[C@@H](CO)N4CCCCN(C(=O)Cc5cccnc5)C[C@H]34)cc2)c1 | 3 | . | . | . | . | . | . | .
Cc1cccc(NC2=NCCCS2)c1C | 11 | 0 | -3 | -12 | -1 | 2 | . | .
COC(=O)[C@@H]1[C@@H](CO)[C@@H]2Cn3c(ccc(/C=C/c4ccccc4)c3=O)[C@H]1N2CC1CCCC1 | 11 | . | . | . | . | . | . | .
CC=Cc1ccc2n(c1=O)C[C@@H]1[C@@H](CO)[C@H](C(=O)OC)[C@H]2N1S(=O)(=O)c1ccccc1C (mixture of isomers) | 5 | . | . | . | . | . | . | .
C[N+]1(CC(COCc2ccccc2)OC(=O)Cc2ccccc2)CCOCC1 (stereo not given) | . | 6 | 18 | -1 | 41* | -7 | 69* | 1
COC(=O)[C@H]1[C@H](CO)[C@H]2Cn3c(ccc(/C=C/c4ccccc4)c3=O)[C@@H]1N2CC1CCCC1 | 8 | . | . | . | . | . | . | .
COC(=O)[C@H]1[C@H](CO)[C@H]2Cn3c(ccc(C4=CCCCC4)c3=O)[C@@H]1N2Cc1cccnc1 | 6 | . | . | . | . | . | . | .
Cc1sc2ncnc(N3CCC(C(=O)Nc4ccc(C#N)c(Cl)c4)CC3)c2c1C | 5 | 6 | 7 | 5 | 53* | 0 | 10 | .
C[N+]1(CC2COC(c3ccco3)O2)CCCCC1 (stereo not given) | . | 8 | 25 | 10 | 60* | 9 | 66* | -1
C[C@@H]1CC2(CCCC[N+]2(C)C)C[C@H]1C | . | -6 | 28 | 8 | 81* | 2 | 68* | -2
CN1CCC(OC(=O)Cc2ccccc2)CC1 | 12 | 5 | 0 | 7 | 0 | -4 | . | .
COC(=O)[C@@H]1[C@@H](CO)[C@@H]2Cn3c(ccc(-c4ccncc4)c3=O)[C@H]1N2S(=O)(=O)c1ccccc1F | 0 | . | . | . | . | . | . | .
CCN(CC)P(c1n(C)cc[n+]1C)N(CC)CC | 13 | -2 | 11 | 3 | 62* | 0 | 65* | -1
